Active and inactive are the calls of the source. The calls are words filed in the database; no cut-off is given here.
Key:
[1] = tested on: Leishmania amazonensis; assay: Antiamastigote activity against Leishmania amazonensis MHOM/BR/87/BA125 infected in BALB/c assessed as decrease of lesion size in ear at 30 mg/kg, po qd for 28 days measured up to 30 days; format: functional
In short: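 Female BALB/c mice, 6-8 weeks old, inoculated in right ear dermis with 10⁵ stationary-phase L. amazonensis promastigotes in sterile saline. From the second week post-infection, groups of 5 were dosed orally once daily for 28 days at 30 mg/kg/day in water; vehicle control received water orally. Lesion size was taken as infected minus contralateral ear thickness, measured twice weekly by digital caliper.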

[2] = tested on: Leishmania amazonensis; assay: Antiamastigote activity against Leishmania amazonensis MHOM/BR/87/BA125 infected in BALB/c mouse peritoneal macrophages assessed as inhibition of infection index after 48 hrs by Giemsa staining; format: functional, organism-based
In short: (§1)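 Thioglycollate-elicited BALB/c peritoneal macrophages, 4 × 10⁵ per well on coverslips in DMEM with 10% FBS, adhered overnight and were infected with L. amazonensis promastigotes at 37 °C for 4 h. Free parasites were removed, then compounds were added (1, 10, 100 µM; DMSO ≤0.01%) for 48 h at 37 °C, 5% CO2. Infection index = % infected × mean amastigotes per macrophage.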

[3] = tested on: Leishmania amazonensis; assay: Antiamastigote activity against Leishmania amazonensis MHOM/BR/87/BA125 infected in BALB/c assessed as decrease of parasite load in draining lymph nodes at 30 mg/kg, po qd for 28 days measured up to 30 days; format: functional, organism-based
In short: (§2)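 BALB/c mice (n = 5 per group) infected in the ear dermis with 10⁵ L. amazonensis promastigotes, then dosed orally with 30 mg/kg/day in water for 28 days. After treatment, infected ears and draining lymph nodes were excised, homogenized and serially diluted in Schneider medium with 10% FCS for a limiting dilution assay. Groups were compared to control by one-way ANOVA with Dunnett's test.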

[4] = tested on: Leishmania amazonensis; assay: Antiamastigote activity against Leishmania amazonensis MHOM/BR/87/BA125 infected in BALB/c assessed as decrease of parasite load in ear at 30 mg/kg, po qd for 28 days measured up to 30 days; format: functional, organism-based; in short: as §2
[5] = tested on: Leishmania amazonensis; assay: Antiamastigote activity against Leishmania amazonensis MHOM/BR/87/BA125 infected in BALB/c mouse peritoneal macrophages assessed as decrease of percentage of infected macrophages at 100 uM after 48 hrs by Giemsa staining; format: functional; conditions: MHOM/BR/87/BA125, 48 h; in short: as §1
[6] = tested on: Leishmania amazonensis; assay: Antiamastigote activity against Leishmania amazonensis MHOM/BR/87/BA125 infected in BALB/c mouse peritoneal macrophages assessed as decrease of number of intracellular parasites per macrophage at 1 to 100 uM after 48 hrs by Giemsa staining; format: functional, organism-based; in short: as §1
[7] = tested on: Leishmania amazonensis; assay: Leishmanicidal activity against Leishmania amazonensis MHOM/BR/87/BA125 after 48 hrs relative to control; format: functional; design: concentration or dose not given beside the values
In short: (§3)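 Log-phase promastigotes at 10⁵ per well in medium with 10% heat-inactivated FCS, 2 mM L-glutamine, gentamicin and 2% human urine were grown with compound at 26 °C for 48 h. Parasites were counted by automatic cell counter, with inhibition expressed as % of DMSO-treated control. Triplicates, with experiments repeated at least twice.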

[8] = tested on: Leishmania amazonensis; assay: Leishmanicidal activity against Leishmania amazonensis MHOM/BR/87/BA125 after 48 hrs; format: functional, organism-based; conditions: MHOM/BR/87/BA125, 48 h; in short: as §3
[9] = tested on: Leishmania braziliensis; assay: Leishmanicidal activity against Leishmania braziliensis MHOM/BR/01/BA788 after 48 hrs relative to control; format: functional; design: concentration or dose not given beside the values; in short: as §3
[10] = tested on: Leishmania amazonensis; assay: Antiamastigote activity against Leishmania amazonensis MHOM/BR/87/BA125 infected in BALB/c mouse peritoneal macrophages assessed as decrease of percentage of infected macrophages at 1 to 100 uM after 48 hrs by Giemsa staining; format: functional, organism-based; in short: as §1
[11] = tested on: Leishmania braziliensis; assay: Leishmanicidal activity against Leishmania braziliensis MHOM/BR/01/BA788 after 48 hrs; format: functional, organism-based; conditions: MHOM/BR/01/BA788, 48 h; in short: as §3
[12] = tested on: Leishmania amazonensis; assay: Antiamastigote activity against Leishmania amazonensis MHOM/BR/87/BA125 infected in BALB/c mouse peritoneal macrophages assessed as decrease of percentage of infected macrophages at 1 uM after 48 hrs by Giemsa staining; format: functional, organism-based; in short: as §1
[13] = Cytotoxicity against mouse J774 cells after 48 hrs by MTT assay; format: cell-based; conditions: read-out: LC50
In short: (§4)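 J774 murine macrophages in DMEM with 2 mM L-glutamine, 10 mM HEPES, 10% FCS and gentamicin were seeded at 1.5 × 10⁵ cells/well and attached for 24 h at 37 °C. Cells were exposed to 1, 10 or 100 µM for 48 h, then given MTT for 1 h at 37 °C in the dark. Formazan was dissolved in DMSO and read at 540 nm. Triplicates with growth controls.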

[14] = tested on: Leishmania amazonensis; assay: Antiamastigote activity against Leishmania amazonensis MHOM/BR/87/BA125 infected in BALB/c mouse peritoneal macrophages assessed as inhibition of infection index at 100 uM after 48 hrs by Giemsa staining; format: functional; conditions: MHOM/BR/87/BA125, 48 h; in short: as §1
[15] = tested on: Leishmania amazonensis; assay: Antiamastigote activity against Leishmania amazonensis MHOM/BR/87/BA125 infected in BALB/c mouse peritoneal macrophages assessed as decrease of percentage of infected macrophages at 10 to 100 uM after 48 hrs by Giemsa staining; format: functional, organism-based; in short: as §1
[16] = tested on: J774; assay: Cytotoxicity against mouse J774 cells at 100 uM after 48 hrs by MTT assay; format: cell-based; conditions: j774, 48 h; in short: as §4

Row | Compound | Activity [1] [mm] | inhibition [2] | Activity [3] | Activity [4] | inhibition at 100 µM [5] [%] | Activity [6] | Efficacy [7] | IC50 [8] [µM] | Efficacy [9] | Activity [10] | IC50 [11] [µM] | Activity [12] | CC50 at 48 h [13] [µM] | inhibition at 100 µM [14] [%] | Activity [15] | Activity [16] [%]
1 | CCC(C)OP(=O)(N/N=C/c1cncc(Br)c1)OC(C)CC (stereo not given) | 0.0527 | Dose-dependent effect | Active | inactive | 99.3 | Active | 93.8% | 26.3 | 92.2% | Active | 3.6 | inactive | > 100 | 99.9 | Active | 
2 | CC(C)OP(=O)(N/N=C/c1ccncc1)OC(C)C |  |  |  |  |  |  | inactive | > 100 | inactive |  | > 100 |  | > 100 |  |  | 
3 | CC(C)COP(=O)(N/N=C/c1ccccn1)OCC(C)C |  |  |  |  |  |  | 40.7% | 98.3 | inactive |  | > 100 |  | > 100 |  |  | 
4 | CC(C)COP(=O)(N/N=C/c1cccnc1)OCC(C)C |  |  |  |  |  |  | 52.8% | 83.3 | 81.6% |  | 40.7 |  | > 100 |  |  | 
5 | CCC(C)OP(=O)(N/N=C/c1c(Cl)cncc1Cl)OC(C)CC (stereo not given) |  |  |  |  |  |  | 92.4% | 26 | 74.1% |  | 0.03 |  | > 100 |  |  | 20.5
6 | CC(C)COP(=O)(N/N=C/c1ccncc1)OCC(C)C |  |  |  |  |  |  | inactive | > 100 | 84.2% |  | 0.06 |  | > 100 |  |  | 
7 | CCOP(=O)(N/N=C/c1ccccn1)OCC (mixture of isomers) |  |  |  |  |  |  | inactive | > 100 | 62.1% |  | 7.5 |  | > 100 |  |  | 
8 | CCCCCCCCCCCCCCCCOP(=O)([O-])OCC[N+](C)(C)C [MILTEFOSINE] |  |  | Active | Active |  |  | 96.3% | 3.4 | 84.5% |  | 0.7 |  | > 100 | 100 |  | 
9 | CCCCOP(=O)(N/N=C/c1ccccn1)OCCCC (mixture of isomers) |  |  |  |  |  |  | 69.5% | 6.2 | 76.3% |  | 0.06 |  | > 100 |  |  | 
10 | N=C(N)c1ccc(OCCCCCOc2ccc(C(=N)N)cc2)cc1 [PENTAMIDINE] |  |  |  |  |  |  | 93.8% | 1.8 | 95.7% |  | 0.06 |  | > 100 |  |  | 28.8
11 | CC(C)OP(=O)(N/N=C/c1cccnc1)OC(C)C |  |  |  |  |  |  | inactive | > 100 | 75.9% |  | 0.4 |  | > 100 |  |  | 
12 | CCCCOP(=O)(N/N=C/c1cccnc1)OCCCC |  |  |  |  |  |  | 85.6% | 53.3 | 87.9% |  | 5.4 |  | > 100 |  |  | 
13 | CCOP(=O)(N/N=C/c1ccncc1)OCC |  |  |  |  |  |  | inactive | > 100 | inactive |  | > 100 |  | > 100 |  |  | 
14 | CCOP(=O)(N/N=C/c1cccnc1)OCC |  |  |  |  |  |  | inactive | > 100 | inactive |  | > 100 |  | > 100 |  |  | 
15 | CCCCOP(=O)(N/N=C/c1ccncc1)OCCCC |  |  |  |  |  |  | 45.5% | 99.3 | 77.2% |  | 5.1 |  | > 100 |  |  | 
16 | CCC(C)OP(=O)(N/N=C/c1cccnc1Br)OC(C)CC (stereo not given) | 0.0804 | Dose-dependent effect | Active | Active | 82.2 | Active | 95.3% | < 0.001 | 80.1% | Active | 5.2 | inactive | > 100 | 97.9 | Active | 
17 | CC(C)OP(=O)(N/N=C/c1ccccn1)OC(C)C |  |  |  |  |  |  | inactive | > 100 | 56.3% |  | 0.7 |  | > 100 |  |  | 

From ChEMBL document CHEMBL3612006, “Novel dialkylphosphorylhydrazones: Synthesis, leishmanicidal evaluation and theoretical investigation of the proposed mechanism of action” (Eur J Med Chem, 2015)
